# Screening results: PubChem BioAssay, The Scripps Research Institute Molecular Screening Center
# CHRM5 PAM = potentiates acetylcholine response at human M5 receptor; CHO-K1 hM5, Fluo-8 calcium, ACh EC20 PAM; 0% = ACh EC20, 100% = ACh EC100; P08912; activation, % at 3 µM; 360,000 tested, 0.3% active; AID 624038;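 active = activation above the run cutoff, the mean activation of all test compounds plus 3 SD, cut at about 18% in these data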
#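 Assay system: CHO-K1 hM5 cells / Incubation: Fluo-8 loading 80 min at 37 °C plus 30 min room temperature / Technique: Fluo-8 calcium dye fluorescence, kinetic read / Repeats: single replicate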
# CHRM1 agonist = human M1 muscarinic receptor agonism | P11229 | CHO-K1 hM1, Fluo-8 calcium fluorescence, agonist mode; 0% DMSO, 100% acetylcholine EC100 | activation, % at 3 µM | 360,000 tested, 0.33% active | AID 588814;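 active = activation above the run's mean compound activation plus 3 SD, cut at about 16% in these data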;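 also: peak over basal fluorescence ratio within a 140 s kinetic read after compound addition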
# Target sequence (P11229 whole entry, looked up): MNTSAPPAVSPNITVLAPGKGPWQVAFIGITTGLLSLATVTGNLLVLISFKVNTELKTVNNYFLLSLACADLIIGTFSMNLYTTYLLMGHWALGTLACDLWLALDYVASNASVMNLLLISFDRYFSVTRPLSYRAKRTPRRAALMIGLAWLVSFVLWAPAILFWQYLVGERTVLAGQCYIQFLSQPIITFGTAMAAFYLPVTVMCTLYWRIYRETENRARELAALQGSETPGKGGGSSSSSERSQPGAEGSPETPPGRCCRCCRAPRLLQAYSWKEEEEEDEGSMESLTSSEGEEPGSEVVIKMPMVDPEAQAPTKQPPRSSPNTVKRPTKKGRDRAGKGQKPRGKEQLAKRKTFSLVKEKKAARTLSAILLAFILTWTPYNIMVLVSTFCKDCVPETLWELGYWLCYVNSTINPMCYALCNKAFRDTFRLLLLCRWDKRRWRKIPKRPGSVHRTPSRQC
# CHRM1 antagonist = human CHRM1 antagonism; CHO-K1 hM1, Fluo-8 calcium fluorescence, ACh EC80 antagonist; inhibition, % at 3 µM; 360,000 tested, 1.3% active; AID 588852;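 active = percent inhibition above its own plate's cutoff, namely the mean of that plate's compound wells plus 3 SD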;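 also: peak over basal fluorescence ratio during 140 s after agonist addition; 0% = ACh EC80 plus DMSO and 100% = DMSO alone without agonist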
# CHRM1 PAM = human CHRM1 positive allosteric modulation; P11229; CHO-K1 hM1, Fluo-8 calcium fluorescence, ACh EC20; 0% = ACh EC20, 100% = maximal ACh; activation, % at 3 µM; 360,000 tested, 0.088% active; AID 588819; in the data active = activation above about 19%, passing the limit was not always enough
# CHRM5 antagonist = CHRM5 antagonism in calcium assay | P08912 | CHO-hM5 cells, Fluo-8 calcium fluorescence, ACh EC80 | inhibition, % at 3 µM | 360,000 tested, 0.59% active;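 active = inhibition above a per-plate cutoff, the mean of that plate's test compounds plus 3 SD, cut at about 27% in these data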;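 also: 0% = acetylcholine EC80 with DMSO and 100% = DMSO without agonist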
# CHRM5 agonist = CHRM5 agonism in calcium assay; CHO-K1 hM5 cells, Fluo-8 calcium fluorescence; 0% DMSO wells, 100% maximal acetylcholine response; activation, % at 3 µM; 360,000 tested, 0.19% active;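 active = activation above the run's mean over test compounds plus 3 SD, cut at about 23% in these data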;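 also: signal is peak over basal fluorescence ratio across the kinetic read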
# * = called active by the depositor; x = no result shown. Most compounds without a hit are left out; they make up all but 2.2% or so of the library.
SMILES,CHRM5 PAM,CHRM1 agonist,CHRM1 antagonist,CHRM1 PAM,CHRM5 antagonist,CHRM5 agonist
COC(=O)CSc1nn(-c2ccc(F)cc2)c(=S)s1,5,-7,-3,5,2,-15
C[C@@]12C(=O)Nc3cc(F)ccc3C(=O)N1[C@H]1c3ccccc3OC[C@@H]1[C@@H]2c1ccccc1,-36,-5,75*,-33,12,-3
O=C(Nc1cccc(Cl)c1)Nc1nnc(-c2ccncc2)s1,-18,4,25,-10,32*,9
COc1ccc(NC(=O)Nc2ccc3c(c2)C(=O)N([C@H](C)CO)C[C@H](C)[C@@H](CN(C)S(C)(=O)=O)O3)cc1,2,-4,-8,8,1,3
Cc1ccc(C(C)n2cc(C(=O)NCc3cccnc3)nn2)cc1 (stereo unspecified),18*,-2,-10,8,-6,5
CCCCCCCCCn1c2c(c(=N)c3c1CCC3)CCCC2,-16,-1,49*,-25,58*,-2
CN(C)CC/C=C1/c2cc(F)ccc2Sc2ccc(Cl)cc21,-29,-7,99*,-27,99*,-19
CC(=O)Nc1cccc(NC(=O)CSc2ncc(-c3ccc(Cl)cc3)n2Cc2ccco2)c1,-25,6,26*,-19,23,6
Cc1ccc(C2Nc3ccccc3C(=O)N2Cc2ccco2)cc1 (stereo unspecified),-6,-3,-26,5,7,-8
COc1cccc(OC)c1OCCCCN1CCC(Cc2ccccc2)CC1,-19,-6,47*,-24,19,-20
COc1cc(/C=C(\C#N)c2nc3ccc(C)cc3[nH]2)c([N+](=O)[O-])cc1OC,0,13,-29,4,-6,3
O=C(c1cccc(C(F)(F)F)c1)C1CCCN(C(=O)CCCn2cncn2)C1 (stereo unspecified),-12,-12,1,-7,13,-4
Cc1ccc(NC(=S)NC2CCSc3ccccc32)cc1C (stereo unspecified),-19,-5,79*,-22,28*,-5
Cc1cccc(C(=O)Oc2ccc(/C=N/NC(=O)c3ccc(O)cc3)cc2)c1,-10,0,41*,-12,12,5
CCCN=C1N(CC)C[C@@H]2[C@@H]3C(=O)N(C)C(=O)[C@@H]3[C@](C)(C(=O)OC)N12,1,-3,-9,2,-2,0
CCOC(=O)C1CCCN(C2CC(=O)N(c3ccc(C)cc3)C2=O)C1 (stereo unspecified),2,20*,-7,-4,-3,11
O=C(O)C1C2CCC(O2)C1C(=O)Nc1ccc(F)cc1 (stereo unspecified),-14,-5,1,-4,35*,-4
Cc1ccc(C(=O)NC(C(=O)NC2CCCC2)c2ccccc2)cc1 (stereo unspecified),-5,-3,-14,7,14,-1
COc1ccccc1-n1c(-c2ccco2)n[nH]c1=S,-3,5,-1,2,10,-3
CCNC(=O)C1CCCN(Cc2ccc(C(=O)OCC)cc2)CC1 (stereo unspecified),-3,4,65*,-19,3,-2
CN(Cc1ccccc1)C(=S)Nc1ccc(OC(F)F)cc1,-5,-11,-3,-2,3,-3
Cc1sc2ncnc(NCC(O)c3ccc([N+](=O)[O-])cc3)c2c1C (stereo unspecified),-14,0,34*,-20,36*,5
CC(C)(C)OC(=O)CNC(=O)c1[nH]cnc1C(=O)NCC(=O)OCc1ccccc1,-34,-2,35*,-16,15,5
O=C(c1ccc(CSc2nc3ccncc3[nH]2)cc1)N1CCN(c2cccc(Cl)c2)CC1,-19,-5,36*,-20,35*,6
O=C(NCCN1CCOCC1)c1ccc(Cl)c(S(=O)(=O)NCc2ccccc2)c1,11,4,6,14,9,1
SMILES,CHRM5 PAM,CHRM1 agonist,CHRM1 antagonist,CHRM1 PAM,CHRM5 antagonist,CHRM5 agonist
COCCCNC(=S)NC(=O)c1ccc(C)cc1,1,-6,-5,5,2,1
CCCCCC(=O)Nc1ccc(N2CCN(CC)CC2)c(Cl)c1,-22,-7,69*,-23,9,-13
O=C1NC[C@@H](CCCCN2C[C@H](Cc3ccc(O)cc3)N(CC3CCCCC3)C(=O)C2=O)N(CCC2CCCCC2)C1=O,-6,x,x,x,3,37*
CC(C)n1cc(/C(N)=N/O)c(=O)n(Cc2ccccc2)c1=O,39*,-6,-13,10,16,4
Cc1nc(-c2ccc(S(=O)(=O)Nc3ccc(S(N)(=O)=O)cc3)cc2)co1,21*,1,-18,23,-16,-1
COc1ccc(NC(=S)N(CCCN2CCCCC2)Cc2cccs2)cc1,-18,-9,59*,-22,12,-7
CCOc1ccc(NCc2cccn2-c2nnc(N3CCC(C(=O)NCCCN4CC(C)CC(C)C4)CC3)s2)cc1 (stereo unspecified),-11,-6,98*,-23,-11,-8
COc1ccc(Cc2nnc(NC(=O)CSc3ccccc3)s2)cc1,1,8,-5,8,2,5
CCCCOc1ccc(C(=O)NNC(=S)NC(=O)CC)cc1,1,7,-3,-2,3,5
O=C(Nc1ccccc1-c1ccccc1)NC1CC2CCCC(C1)N2Cc1ccc(F)cc1 (stereo unspecified),-20,-14,98*,-35,34*,-10
N/N=C(\c1ccccc1)C12CN3CN(CN(C3)C1)C2,-19,-9,58*,-27,23,-10
CCN(Cc1ccccc1)C(=O)C1CCN(S(=O)(=O)c2ccc3c(c2)OCCO3)CC1,-3,2,-16,5,1,37*
COCC(=O)N1CCC(c2nc3ccccc3[nH]2)CC1,-4,20*,-5,0,6,0
CCN(CC)CCN1c2ccccc2Sc2ccc3ccccc3c21,-21,-9,95*,-26,80*,-7
CCN(Cc1ccccc1)C(=O)c1ccc2c(=O)n3c(nc2c1)CCC3,-3,-4,-4,3,5,1
CCOc1ccc(-n2nc(C(=O)NC3CCCCC3)c3ccccc3c2=O)cc1,-1,-1,-6,8,4,-5
COc1cc(C(=O)NC2CC(C)(C)Cc3c2cnn3-c2ccccc2)cc(OC)c1OC (stereo unspecified),0,-3,-11,6,3,-2
CCCOc1ccc(OC(=O)c2ccc(Br)o2)cc1,-4,45*,17,-8,-2,9
CCOC(=O)c1cc(C)n(CCCN2CCOCC2)c1C,4,-7,35*,-19,10,-7
Clc1ccc(C2[C@H]3CN(CC4CCCCC4)[C@H](c4ccccc4)C34CC2(c2ccccc2)C4)cn1 (stereo partly specified),2,-1,-4,14,2,1
COc1ccc(-c2nn(-c3ccccc3)cc2C(=O)NC(=S)NNC(=O)c2ccncc2)cc1,-9,5,16,-5,9,13
Cc1nc(SCC(=O)N(C)C2CCS(=O)(=O)C2)c(C#N)c(C)c1C (stereo unspecified),6,-3,-12,15,-3,3
